Measurements taken from ChEMBL document CHEMBL4311965, “Antimicrobial activity of amphipathic α,α-disubstituted β-amino amide derivatives against ESBL - CARBA producing multi-resistant bacteria; effect of halogenation, lipophilicity and cationic character” (Eur J Med Chem, 2019).
Values after ≈ are worked out from the molar mass of the structure shown.

Columns and labels:
Staphylococcus aureus = test: Antibacterial activity against Staphylococcus aureus ATCC 9144 cultured in MHB medium assessed as no bacterial growth incubated at 37 degC for 24 hrs by microdilution susceptibility test; assay type: functional; conditions: ATCC 9144, 24 h
Procedure, shortened: (§1)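 Broth microdilution per CLSI M07-A9 with modifications. Inoculum about 2.5–3 x 10⁴ cells/mL in Mueller-Hinton broth, mixed 1:1 with test derivative. DMSO stocks diluted in double-distilled water, final DMSO <1%. Incubation 24 h at 37 °C (20 °C for C. glutamicum). Growth and sterility controls included; oxytetracycline reference.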

[1] = test system: Corynebacterium glutamicum; test: Antibacterial activity against Corynebacterium glutamicum ATCC 13032 cultured in MHB medium assessed as no bacterial growth incubated at 20 degC for 24 hrs by microdilution susceptibility test; assay type: functional; conditions: ATCC 13032, 24 h; procedure, shortened: as §1
Escherichia coli = test: Antibacterial activity against Escherichia coli ATCC 25922 cultured in MHB medium assessed as no bacterial growth incubated at 37 degC for 24 hrs by microdilution susceptibility test; assay type: functional; conditions: ATCC 25922, 24 h; procedure, shortened: as §1
Pseudomonas aeruginosa = test: Antibacterial activity against Pseudomonas aeruginosa PA01 DSM 19880 (ATCC 15692) cultured in MHB medium assessed as no bacterial growth incubated at 37 degC for 24 hrs by microdilution susceptibility test; assay type: functional; conditions: PAO1 DSM 19880 (ATCC 15692); procedure, shortened: as §1
Erythrocyte = test: Hemolytic activity against human RBC incubated for 1 hr; assay type: cell-based
Procedure, shortened: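 Heparinized human blood washed three times in warm PBS and set to 10% hct. Erythrocytes at 1% v/v final, with compound in PBS (DMSO <1%), shaken 1 h at 37 °C and then centrifuged. Supernatant absorbance read at 405 and 545 nm after PBS background subtraction. Haemolysis taken relative to 1% Triton X-100. Three independent replicates, EC50 averaged.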

HepG2 = test: Cytotoxicity against human HepG2 cells assessed as reduction in cell viability incubated for 4 hrs by CellTiter 96 Aqueous One Solution Reagent based assay; conditions: HepG2, 4 h
Procedure, shortened: (§2)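 HepG2 and MRC-5 cells seeded at 35 000 and 15 000 cells/well respectively, then held overnight at 37 °C, 5% CO₂. Compounds in serum-free MEM Earle's applied for 4 h. MTS reagent (CellTiter 96 AQueous One) added for a further 1 h, absorbance read at 485 nm. Survival expressed relative to medium (negative) and Triton X-100 (positive) controls.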

MRC5 = test: Cytotoxicity against human MRC5 cells assessed as reduction in cell viability incubated for 4 hrs by CellTiter 96 Aqueous One Solution Reagent based assay; conditions: MRC5, 4 h; procedure, shortened: as §2
[2] = Selectivity index, ratio of EC50 for hemolytic activity against human RBC to MIC for antibacterial activity against Staphylococcus aureus ATCC 9144; assay type: toxicity; conditions: human red blood cells (RBC)
Procedure, shortened: (§3)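 Selectivity index is the RBC haemolysis EC50 divided by the MIC against the E. coli or S. aureus reference strain.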

[3] = Selectivity index, ratio of EC50 for hemolytic activity against human RBC to MIC for antibacterial activity against Escherichia coli ATCC 25922; assay type: toxicity; conditions: human red blood cells (RBC); procedure, shortened: as §3
[4] = Aqueous solubility of the compound in DMSO; assay type: physicochemical

MIC (Staphylococcus aureus) [µg/mL]	MIC [1] [µg/mL]	MIC (Escherichia coli) [µg/mL]	MIC (Pseudomonas aeruginosa) [µg/mL]	solubility [4]	Structure (SMILES)	EC50 (Erythrocyte) [µg/mL]	EC50 (HepG2) [µg/mL]	EC50 (MRC5) [µg/mL]	selectivity ratio [2]	selectivity ratio [3]
32 (≈ 72.2 µM)	8 (≈ 18 µM)	16 (≈ 36.1 µM)	64 (≈ 144 µM)	Soluble	N#CC(Cc1ccc(C(F)(F)F)cc1)(Cc1ccc(C(F)(F)F)cc1)C(=O)NCCN	178 (≈ 401 µM)	23 (≈ 51.9 µM)	18 (≈ 40.6 µM)	6	11
16 (≈ 36.1 µM)	8 (≈ 18 µM)	16 (≈ 36.1 µM)	32 (≈ 72.2 µM)	Soluble	N#CC(Cc1ccccc1C(F)(F)F)(Cc1ccccc1C(F)(F)F)C(=O)NCCN	89 (≈ 201 µM)	24 (≈ 54.1 µM)	27 (≈ 60.9 µM)	6	6
> 64	> 64	> 64	> 64	Soluble	NCCNC(=O)C(CN)(Cc1ccccc1F)Cc1ccccc1F		> 64			
> 64	32 (≈ 84.4 µM)	> 64	> 64	Soluble	N#CC(Cc1cc(F)cc(F)c1)(Cc1cc(F)cc(F)c1)C(=O)NCCN	208 (≈ 548 µM)	> 64			
> 64	> 64	> 64	> 64	Soluble	NCCNC(=O)C(CN)(Cc1c(F)cccc1F)Cc1c(F)cccc1F		> 64			
> 64	16 (≈ 46.6 µM)	64 (≈ 186 µM)	> 64	Soluble	N#CC(Cc1ccccc1F)(Cc1ccccc1F)C(=O)NCCN	190 (≈ 553 µM)	> 64			3
> 64	> 64	> 64	> 64		N#CC(Cc1cc(Br)cc(Br)c1)(Cc1cc(Br)cc(Br)c1)C(=O)NCCN					
> 64	64 (≈ 167 µM)	> 64	> 64	Soluble	NCCNC(=O)C(CN)(Cc1cc(F)cc(F)c1)Cc1cc(F)cc(F)c1	228 (≈ 595 µM)	> 64			
0.65	0.65	2.5	20		CN(C)[C@@H]1C(O)=C(C(N)=O)C(=O)[C@@]2(O)C(O)=C3C(=O)c4c(O)cccc4[C@@](C)(O)[C@H]3[C@H](O)[C@@H]12.Cl [OXYTETRACYCLINE HYDROCHLORIDE]		> 64			
16 (≈ 34.4 µM)	32 (≈ 68.8 µM)	32 (≈ 68.8 µM)	> 64	Soluble	N#CC(Cc1ccccc1Br)(Cc1ccccc1Br)C(=O)NCCN	211 (≈ 454 µM)	26 (≈ 55.9 µM)	32 (≈ 68.8 µM)	13	7
> 64	> 64	> 64	> 64	Soluble	N#CC(Cc1c(F)cccc1F)(Cc1c(F)cccc1F)C(=O)NCCN		> 64			
4 (≈ 9.72 µM)	2 (≈ 4.86 µM)	16 (≈ 38.9 µM)	16 (≈ 38.9 µM)	Soluble	NCCNC(=O)C(CN)(Cc1cccc2ccccc12)Cc1cccc2ccccc12	90 (≈ 219 µM)		9 (≈ 21.9 µM)	23	6
4 (≈ 9.02 µM)	2 (≈ 4.51 µM)	4 (≈ 9.02 µM)	32 (≈ 72.2 µM)	Soluble	N#CC(Cc1ccc(F)c2ccccc12)(Cc1ccc(F)c2ccccc12)C(=O)NCCN	> 500	12 (≈ 27.1 µM)	4 (≈ 9.02 µM)		
64 (≈ 136 µM)	8 (≈ 17 µM)	64 (≈ 136 µM)	64 (≈ 136 µM)	Soluble	NCCNC(=O)C(CN)(Cc1ccccc1Br)Cc1ccccc1Br	271 (≈ 578 µM)	48 (≈ 102 µM)	56 (≈ 119 µM)	4	4
